Laboratory results taken from ChEMBL document CHEMBL1131143, “Predictive models for GABAA/benzodiazepine receptor subtypes: studies of quantitative structure-activity relationships for imidazobenzodiazepines at five recombinant GABAA/benzodiazepine receptor subtypes [alphaxbeta3gamma2 (x = 1-3, 5, and 6)] via comparative molecular field analysis” (J Med Chem, 1998).

Experiments:
Type in all cases: protein-complex assay
[1] = molecular target: T1, GABA-A receptor; alpha-1/beta-3/gamma-2 (Homo sapiens, UniProt P14867+P18507+P28472); assay: Binding affinity against alpha-1-beta-3-gamma-2 GABAA/BzR receptor subtype.
T1 sequence (P14867 whole entry): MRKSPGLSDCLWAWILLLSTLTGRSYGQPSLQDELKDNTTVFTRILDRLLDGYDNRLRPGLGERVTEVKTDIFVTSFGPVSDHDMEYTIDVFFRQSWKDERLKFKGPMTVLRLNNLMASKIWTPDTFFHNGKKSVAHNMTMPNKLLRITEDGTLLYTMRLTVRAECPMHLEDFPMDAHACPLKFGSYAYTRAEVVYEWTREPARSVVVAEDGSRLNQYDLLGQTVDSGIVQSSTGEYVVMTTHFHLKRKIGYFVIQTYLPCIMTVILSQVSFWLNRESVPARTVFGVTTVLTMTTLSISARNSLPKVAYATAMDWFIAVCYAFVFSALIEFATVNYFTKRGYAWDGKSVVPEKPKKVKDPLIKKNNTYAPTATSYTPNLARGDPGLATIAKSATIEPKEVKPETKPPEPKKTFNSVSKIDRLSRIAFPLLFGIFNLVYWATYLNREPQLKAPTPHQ
T1 sequence (P18507 whole entry): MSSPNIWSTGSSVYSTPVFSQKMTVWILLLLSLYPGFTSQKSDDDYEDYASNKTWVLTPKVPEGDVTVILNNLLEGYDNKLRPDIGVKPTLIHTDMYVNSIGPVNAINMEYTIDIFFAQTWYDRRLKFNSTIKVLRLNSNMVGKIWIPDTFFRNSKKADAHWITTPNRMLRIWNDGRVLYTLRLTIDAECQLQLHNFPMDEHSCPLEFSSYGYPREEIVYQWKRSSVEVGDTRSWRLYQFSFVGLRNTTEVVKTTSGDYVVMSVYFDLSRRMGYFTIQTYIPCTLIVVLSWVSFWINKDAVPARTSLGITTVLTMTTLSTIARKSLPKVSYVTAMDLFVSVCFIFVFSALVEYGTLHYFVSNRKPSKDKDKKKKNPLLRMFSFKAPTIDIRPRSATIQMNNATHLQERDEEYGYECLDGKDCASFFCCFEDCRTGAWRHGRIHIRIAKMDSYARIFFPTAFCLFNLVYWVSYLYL
T1 sequence (P28472 whole entry): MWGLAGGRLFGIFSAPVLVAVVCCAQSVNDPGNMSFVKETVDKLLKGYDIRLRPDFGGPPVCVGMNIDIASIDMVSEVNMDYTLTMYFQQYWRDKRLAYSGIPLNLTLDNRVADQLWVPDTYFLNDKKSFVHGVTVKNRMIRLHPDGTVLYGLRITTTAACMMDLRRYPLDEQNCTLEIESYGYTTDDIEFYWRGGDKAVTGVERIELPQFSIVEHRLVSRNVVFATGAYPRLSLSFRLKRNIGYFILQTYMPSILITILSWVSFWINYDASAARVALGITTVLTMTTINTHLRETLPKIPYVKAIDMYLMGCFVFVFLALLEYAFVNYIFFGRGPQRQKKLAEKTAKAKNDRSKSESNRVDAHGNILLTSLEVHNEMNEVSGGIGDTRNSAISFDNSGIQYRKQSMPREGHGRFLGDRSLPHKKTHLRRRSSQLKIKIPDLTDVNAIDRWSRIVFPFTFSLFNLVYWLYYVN

[2] = molecular target: T2, GABA-A receptor; alpha-3/beta-3/gamma-2 (Homo sapiens, UniProt P18507+P28472+P34903); assay: Binding affinity against alpha-3-beta-3-gamma-2 GABAA/BzR receptor subtype.
T2 sequence (P18507 whole entry): T1 sequence (P18507 whole entry)
T2 sequence (P28472 whole entry): T1 sequence (P28472 whole entry)
T2 sequence (P34903 whole entry): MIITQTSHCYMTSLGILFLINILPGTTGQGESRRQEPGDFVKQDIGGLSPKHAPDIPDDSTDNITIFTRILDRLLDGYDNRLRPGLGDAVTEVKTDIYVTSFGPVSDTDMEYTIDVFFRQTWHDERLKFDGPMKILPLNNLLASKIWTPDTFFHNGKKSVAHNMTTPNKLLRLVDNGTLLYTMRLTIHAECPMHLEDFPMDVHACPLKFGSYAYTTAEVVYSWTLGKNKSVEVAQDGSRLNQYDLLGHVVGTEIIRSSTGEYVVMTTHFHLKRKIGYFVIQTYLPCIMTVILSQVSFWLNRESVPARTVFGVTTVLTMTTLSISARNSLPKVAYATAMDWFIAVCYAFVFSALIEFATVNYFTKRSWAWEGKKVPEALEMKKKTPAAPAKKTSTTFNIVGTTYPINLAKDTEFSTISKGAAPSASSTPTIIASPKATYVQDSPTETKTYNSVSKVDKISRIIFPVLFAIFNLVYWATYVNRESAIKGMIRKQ

[3] = molecular target: GABA-A receptor; alpha-1/beta-3/gamma-2 (Homo sapiens) (UniProt P14867+P18507+P28472); assay: It is the ratio of Ki value for alpha-1-beta-3-gamma-2 to that of alpha-5-beta-3-gamma-2
[4] = molecular target: T3, GABA-A receptor; alpha-2/beta-3/gamma-2 (Homo sapiens, UniProt P18507+P28472+P47869); assay: Binding affinity tested against alpha-2-beta-3-gamma-2 GABAA/BzR receptor subtype.
T3 sequence (P18507 whole entry): T1 sequence (P18507 whole entry)
T3 sequence (P28472 whole entry): T1 sequence (P28472 whole entry)
T3 sequence (P47869 whole entry): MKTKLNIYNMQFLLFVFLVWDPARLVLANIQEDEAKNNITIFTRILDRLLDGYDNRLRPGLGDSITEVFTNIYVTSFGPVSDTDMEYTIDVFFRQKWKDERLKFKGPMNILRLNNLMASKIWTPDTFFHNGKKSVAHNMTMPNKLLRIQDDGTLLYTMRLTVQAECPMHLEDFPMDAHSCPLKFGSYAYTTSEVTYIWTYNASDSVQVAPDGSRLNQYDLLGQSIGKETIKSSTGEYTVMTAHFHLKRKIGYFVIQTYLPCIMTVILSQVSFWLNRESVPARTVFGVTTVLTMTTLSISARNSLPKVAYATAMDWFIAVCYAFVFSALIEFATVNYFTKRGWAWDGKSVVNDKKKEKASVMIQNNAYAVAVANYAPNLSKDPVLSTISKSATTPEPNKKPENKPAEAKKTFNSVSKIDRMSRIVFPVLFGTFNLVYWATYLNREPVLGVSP

[5] = molecular target: T4, GABA-A receptor; alpha-5/beta-3/gamma-2 (Homo sapiens, UniProt P18507+P28472+P31644); assay: Binding affinity for Gamma-aminobutyric acid A receptor alpha-5-beta-3-gamma-2
T4 sequence (P18507 whole entry): T1 sequence (P18507 whole entry)
T4 sequence (P28472 whole entry): T1 sequence (P28472 whole entry)
T4 sequence (P31644 whole entry): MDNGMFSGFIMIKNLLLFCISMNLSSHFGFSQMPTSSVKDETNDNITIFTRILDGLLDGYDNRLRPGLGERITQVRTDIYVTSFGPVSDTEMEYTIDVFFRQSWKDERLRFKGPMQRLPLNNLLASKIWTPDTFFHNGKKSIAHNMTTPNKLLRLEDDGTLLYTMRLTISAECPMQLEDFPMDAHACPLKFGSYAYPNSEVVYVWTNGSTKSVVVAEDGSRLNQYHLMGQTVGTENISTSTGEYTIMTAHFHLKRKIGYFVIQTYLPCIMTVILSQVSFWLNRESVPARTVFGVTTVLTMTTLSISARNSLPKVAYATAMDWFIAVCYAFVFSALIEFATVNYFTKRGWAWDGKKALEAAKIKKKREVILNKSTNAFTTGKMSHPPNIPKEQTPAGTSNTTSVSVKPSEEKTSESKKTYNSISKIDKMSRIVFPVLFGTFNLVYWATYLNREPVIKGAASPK

[6] = molecular target: GABA-A receptor; alpha-6/beta-3/gamma-2 (Homo sapiens, UniProt P18507+P28472+Q16445); assay: Binding affinity against Gamma-aminobutyric acid A receptor alpha-6-beta-3-gamma-2
GABA-A receptor; alpha-6/beta-3/gamma-2, sequence (Q16445 whole entry, one chain of several): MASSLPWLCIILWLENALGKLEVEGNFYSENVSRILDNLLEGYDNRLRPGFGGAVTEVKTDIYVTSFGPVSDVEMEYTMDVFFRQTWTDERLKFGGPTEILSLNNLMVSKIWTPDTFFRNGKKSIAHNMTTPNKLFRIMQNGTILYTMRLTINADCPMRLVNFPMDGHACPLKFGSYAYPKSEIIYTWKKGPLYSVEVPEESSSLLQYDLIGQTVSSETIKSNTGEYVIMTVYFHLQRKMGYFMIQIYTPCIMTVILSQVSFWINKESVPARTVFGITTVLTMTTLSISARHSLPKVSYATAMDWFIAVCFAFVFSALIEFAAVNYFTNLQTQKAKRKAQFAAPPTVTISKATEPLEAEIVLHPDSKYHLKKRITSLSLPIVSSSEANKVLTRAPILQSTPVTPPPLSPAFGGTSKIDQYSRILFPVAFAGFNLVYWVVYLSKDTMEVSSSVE
In short: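 Cells scraped into PBS, spun at 3000g, resuspended in 10 mM KH₂PO₄/100 mM KCl pH 7.4. Nonspecific binding with 10⁻⁵ M diazepam; 1 h to equilibrium at 4 °C; filtration, ice-cold buffer wash, scintillation counting.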

| Compound | Ki [1] [µM] | Ki [2] [µM] | Ratio [3] | Ki [4] [µM] | Ki [5] [µM] | Ki [6] [µM] |
| --- | --- | --- | --- | --- | --- | --- |
| C#Cc1ccc2c(c1)C(=O)N1CCC[C@H]1c1c(-c3nc(C)no3)ncn1-2 | 0.089 | 0.091 | 24 | 0.07 | 0.0037 | 0.301 |
| CN1Cc2c(C(=O)OC(C)(C)C)ncn2-c2ccc(N=C=S)cc2C1=O | 0.0171 | 0.05 | 6.8 | 0.0337 | 0.0025 | 0.0307 |
| CN1Cc2c(C(=O)OC(C)(C)C)ncn2-c2ccc([N+](=O)[O-])cc2C1=O | 0.0128 | 0.0302 | 3.7 | 0.0498 | 0.0035 | 0.0225 |
| CN1Cc2c(C(=O)OCC3CC3)ncn2-c2ccc(Cl)cc2C1=O | 0.0164 | 0.0425 | 1.7 | 0.0482 | 0.0098 | 0.168 |
| CN1Cc2c(CCl)ncn2-c2ccc(Cl)cc2C1=O | > 0.3 | > 0.3 | > 10.5 | > 0.3 | 0.0285 | > 0.3 |
| CN1Cc2c(C(=O)OC(C)(C)C)ncn2-c2ccc(I)cc2C1=O | 0.0097 | 0.0109 | 25.5 | 0.0112 | 0.00038 | 0.0046 |
| C#Cc1ccc2c(c1)C(=O)N1CC[C@H]1c1c(-c3nc(C(C)C)no3)ncn1-2 | 0.156 | 0.122 | 18 | 0.088 | 0.0085 | 0.267 |
| CCc1ncn2c1CN(C)C(=O)c1cc(Cl)ccc1-2 | 0.408 | 1.13 | 2.2 | 1.53 | 0.182 | 3.65 |
| CCOC(=O)c1ncn2c1CN(C)C(=O)c1cc(C#C[Si](C)(C)C)ccc1-2 | – | 0.198 | 24.2 | 0.142 | 0.005 | 0.114 |
| CC(=O)c1ncn2c1CN(C)C(=O)c1cc(Cl)ccc1-2 | 17.5 | 22.1 | 6.7 | 33.8 | 2.61 | 29.5 |
| CN1Cc2c(C(=O)OC(C)(C)C)ncn2-c2ccc(N=[N+]=[N-])cc2C1=O | 0.00725 | 0.00566 | 24.3 | – | 0.0003 | 0.00525 |
| CN1Cc2c(C(=O)OC(C)(C)C)ncn2-c2ccc(C#CC[Si](C)(C)C)cc2C1=O | 0.275 | 0.337 | 12 | 0.387 | 0.023 | 0.301 |
| CCOC(=O)c1ncn2c1CN(C)C(=O)c1cc(C#N)ccc1-2 | 0.01 | 0.019 | 1.67 | 0.045 | 0.006 | > 1 |
| CCN(CC)Cc1ncn2c1CN(C)C(=O)c1cc(Cl)ccc1-2 | 9.48 | 15.4 | 3.2 | 30 | 2.58 | 30.2 |
| CCOC(=O)c1ncn2c1[C@H]1CCCN1C(=O)c1cc(C#C[Si](C)(C)C)ccc1-2 | > 1 | > 1 | – | > 1 | > 1 | > 1 |
| C#Cc1ccc2c(c1)C(=O)N1CCC[C@@H]1c1c(-c3nc(C)no3)ncn1-2 | > 1 | > 1 | – | > 1 | 0.157 | > 1 |
| C#Cc1ccc2c(c1)C(=O)N1CC[C@H]1c1c(-c3nc(C)no3)ncn1-2 | – | 0.091 | – | 0.056 | 0.0072 | 0.266 |
| CCOC(=O)c1ncn2c1CN(C)C(=O)c1cc(Cl)ccc1-2 [Ro-151310] | – | – | 8 | – | – | – |
| CN1Cc2c(CO)ncn2-c2ccc(Cl)cc2C1=O | > 0.3 | > 0.3 | – | > 0.3 | > 0.3 | > 0.3 |
| C=Cc1ccc2c(c1)C(=O)N(C)Cc1c(C(=O)OCC)ncn1-2 | 0.0083 | 0.0069 | 20.8 | 0.0102 | 0.0004 | – |
| CN1Cc2c(C(=O)OC(C)(C)C)ncn2-c2ccc(N3CCCC3)cc2C1=O | 0.0058 | 0.169 | 0.63 | – | 0.00925 | 0.325 |
| CCOC(=O)c1ncn2c1CN(C)C(=O)c1cc(N=[N+]=[N-])ccc1-2 [Ro-154513] | – | – | – | – | 0.00027 | – |
| CN1Cc2c(C(=O)OC(C)(C)C)ncn2-c2ccc(O)cc2C1=O | 0.0015 | 0.00053 | 10.7 | – | 0.00014 | 0.00689 |
| COc1ccc2c(c1)C(=O)N(C)Cc1c(C(=O)OC(C)(C)C)ncn1-2 | 0.00674 | 0.00742 | 23 | – | 0.000293 | 0.00828 |
| CCOC(=O)c1ncn2c1CN(C)C(=O)c1cc(C#CC[Si](C)(C)C)ccc1-2 | > 0.3 | > 0.3 | – | > 0.3 | > 0.3 | > 0.3 |
| CCOC(=O)c1ncn2c1[C@H]1CCCN1C(=O)c1cc(Br)ccc1-2 | > 1 | > 1 | – | > 1 | > 1 | > 1 |
